Results reported in publication PMC7787347 (Journal of medicinal chemistry, 2018).
Entries after “also recorded” stand apart in the source; their conditions may differ.

Key:
[1] = system: full-length β-catenin/full-length BCL9 PPI in HCT116 cell lysates; assay: Co-IP in cell lysates; type: cell-based; conditions: 4 h incubation with HCT116 cell lysates, in words
[2] = system: FOPFlash luciferase reporter (three mutant Tcf4 binding sites) in β-catenin activated HEK293 cells; assay: FOPFlash luciferase reporter assay; type: cell-based; conditions: in words; for effect on FOPFlash luciferase reporter activity: β-catenin activated HEK293 cells
HCT116 cells = assay: Cell-bound; type: in vitro ADME; conditions: 5 mL DMEM with 10% FBS
SW480 cells = assay: LDH release cytotoxicity assay; type: cell-based; conditions: 4 h incubation, in words
Outline: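 SW480 cells were seeded at 2 × 10^4 cells/well, held overnight at 37 °C, then exposed to various concentrations of test compound for 4 h. The culture supernatant was reacted with the commercial LDH kit reagents and read at 490 nm. Percent cytotoxicity was calculated from experimental, background and maximum LDH release. Run in triplicate.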

[3] = system: Axin2, LEF1, cyclin D1 mRNA in SW480 cells; assay: qPCR of Wnt target gene mRNA expression; type: cell-based, human; conditions: 24 h, in words
[4] = system: cyclin D1, c-myc, active β-catenin (ABC), total β-catenin in SW480 cells; assay: Western blot of protein expression; type: cell-based; conditions: 24 h, in words
β-catenin/E-cadherin PPI = target: T1, β-catenin/E-cadherin PPI (Homo sapiens, UniProt P35222); assay: AlphaScreen selectivity assay, β-catenin/E-cadherin PPI; type: binding; conditions: for selectivity of BCL9/cadherin: ratio of Ki β-catenin/E-cadherin over Ki β-catenin/BCL9
T1 sequence (P35222 1-781): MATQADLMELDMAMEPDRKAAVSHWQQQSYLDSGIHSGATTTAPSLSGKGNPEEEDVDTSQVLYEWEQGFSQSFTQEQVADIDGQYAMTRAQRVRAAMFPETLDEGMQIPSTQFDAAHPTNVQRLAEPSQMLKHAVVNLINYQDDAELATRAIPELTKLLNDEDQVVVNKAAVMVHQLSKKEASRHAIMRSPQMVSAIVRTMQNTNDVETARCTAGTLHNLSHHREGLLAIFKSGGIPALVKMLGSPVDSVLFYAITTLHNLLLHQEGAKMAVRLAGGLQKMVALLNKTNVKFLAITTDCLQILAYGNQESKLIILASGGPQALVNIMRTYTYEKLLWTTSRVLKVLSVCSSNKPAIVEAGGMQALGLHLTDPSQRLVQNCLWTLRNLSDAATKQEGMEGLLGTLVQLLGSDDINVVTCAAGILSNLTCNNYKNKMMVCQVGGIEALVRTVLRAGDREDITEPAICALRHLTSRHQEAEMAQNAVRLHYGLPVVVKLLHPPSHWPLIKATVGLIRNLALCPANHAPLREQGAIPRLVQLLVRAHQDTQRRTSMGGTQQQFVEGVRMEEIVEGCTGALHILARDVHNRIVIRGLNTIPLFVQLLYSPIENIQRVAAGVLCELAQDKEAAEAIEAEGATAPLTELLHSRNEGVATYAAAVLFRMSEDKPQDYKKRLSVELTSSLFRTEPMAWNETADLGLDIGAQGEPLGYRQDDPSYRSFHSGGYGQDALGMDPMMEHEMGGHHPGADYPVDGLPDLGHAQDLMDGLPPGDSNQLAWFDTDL

[5] = system: β-catenin/BCL9 PPI in HCT116 cells; assay: Co-IP in whole cells; type: cell-based; conditions: 24 h, in words
BCL9 (Homo sapiens) = BCL9 (Homo sapiens) (UniProt O00512); conditions: cited from earlier work
β-catenin/BCL9 PPI = target: T2, β-catenin/BCL9 PPI (Homo sapiens, UniProt P35222); assay: AlphaScreen competitive inhibition assay, β-catenin/BCL9 PPI; type: binding; conditions: in words
T2 sequence (P35222 1-781): T1 sequence (P35222 1-781)

SW480 = conditions: read-out: MTs IC50 ± SD SW480; Wnt/β-catenin hyperactive, 72 h; cited from earlier work
MDA-MB-231 = conditions: read-out: MTs IC50 ± SD MDA-MB-231; Wnt/β-catenin hyperactive, 72 h; cited from earlier work
β-catenin = conditions: in words; cited from earlier work
MDA-MB-231 cells = conditions: cited from earlier work
HCT116 = conditions: read-out: MTs IC50 ± SD HCT116; Wnt/β-catenin hyperactive, 72 h; cited from earlier work
A549 = conditions: read-out: MTs IC50 ± SD normal Wnt A549, 72 h; cited from earlier work
BCL9 HD2 domain = conditions: in words; cited from earlier work

BCL9 (Homo sapiens), sequence (O00512 whole entry): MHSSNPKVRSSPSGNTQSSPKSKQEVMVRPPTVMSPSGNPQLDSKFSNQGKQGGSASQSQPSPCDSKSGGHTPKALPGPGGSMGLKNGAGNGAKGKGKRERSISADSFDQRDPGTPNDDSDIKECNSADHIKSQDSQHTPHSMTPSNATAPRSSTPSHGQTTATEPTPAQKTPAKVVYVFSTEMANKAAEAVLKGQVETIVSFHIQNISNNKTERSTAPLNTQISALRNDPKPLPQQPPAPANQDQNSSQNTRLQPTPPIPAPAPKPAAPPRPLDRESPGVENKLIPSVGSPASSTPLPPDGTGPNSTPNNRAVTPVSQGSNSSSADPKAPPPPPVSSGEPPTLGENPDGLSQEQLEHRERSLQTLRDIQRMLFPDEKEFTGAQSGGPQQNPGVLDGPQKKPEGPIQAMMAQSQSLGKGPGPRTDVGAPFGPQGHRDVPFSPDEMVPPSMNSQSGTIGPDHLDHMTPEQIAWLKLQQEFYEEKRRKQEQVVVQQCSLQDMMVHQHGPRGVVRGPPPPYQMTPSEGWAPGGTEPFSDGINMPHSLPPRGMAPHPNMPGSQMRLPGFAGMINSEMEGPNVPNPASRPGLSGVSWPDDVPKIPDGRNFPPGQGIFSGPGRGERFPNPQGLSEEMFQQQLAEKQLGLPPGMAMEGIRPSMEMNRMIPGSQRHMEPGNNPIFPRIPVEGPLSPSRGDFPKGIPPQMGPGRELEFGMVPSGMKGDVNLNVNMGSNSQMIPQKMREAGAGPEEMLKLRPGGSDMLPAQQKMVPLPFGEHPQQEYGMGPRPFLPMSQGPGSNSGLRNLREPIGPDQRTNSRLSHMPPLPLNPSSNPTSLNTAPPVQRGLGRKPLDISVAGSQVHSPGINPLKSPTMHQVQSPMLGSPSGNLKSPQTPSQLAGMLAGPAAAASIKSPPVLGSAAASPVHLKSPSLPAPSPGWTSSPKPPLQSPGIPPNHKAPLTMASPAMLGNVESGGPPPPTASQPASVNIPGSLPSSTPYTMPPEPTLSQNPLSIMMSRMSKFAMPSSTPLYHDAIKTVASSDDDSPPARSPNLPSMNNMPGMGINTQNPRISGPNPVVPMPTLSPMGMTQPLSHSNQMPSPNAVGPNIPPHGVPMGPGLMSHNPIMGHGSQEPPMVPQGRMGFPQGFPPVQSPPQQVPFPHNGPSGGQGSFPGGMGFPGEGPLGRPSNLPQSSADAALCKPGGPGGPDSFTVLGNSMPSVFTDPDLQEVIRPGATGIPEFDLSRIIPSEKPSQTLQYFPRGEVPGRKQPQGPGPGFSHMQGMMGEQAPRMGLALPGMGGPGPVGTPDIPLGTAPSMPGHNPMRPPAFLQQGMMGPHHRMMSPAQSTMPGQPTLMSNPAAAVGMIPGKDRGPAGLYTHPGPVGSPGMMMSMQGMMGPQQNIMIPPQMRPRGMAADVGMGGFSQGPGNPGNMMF

Row | Ki (β-catenin/E-cadherin PPI) | selectivity of BCL9/cadherin (β-catenin/E-cadherin PPI) | AlphaScreen biochemical inhibitory activity compared with 1 (β-catenin/BCL9 PPI) | Compound | effect on FOPFlash luciferase reporter activity [2] | mRNA expression of Wnt target genes Axin2, cyclin D1 and LEF1 [3] | mRNA expression of house-keeper gene HPRT [3] | level of E-cadherin-bound β-catenin (total β-catenin) [4] | level of the active form of β-catenin (ABC) [4] | protein expression levels of cyclin D1 and c-myc [4] | further results
1 | > 915 µM | >1900 fold |  | Cl.Cl.O=C(Nc1ccc(O[C@@H]2CCNC2)c(-c2cccc(-c3nn[nH]n3)c2)c1)c1ccc(O[C@H]2CCNC2)c(-c2ccc(F)c(F)c2)c1 [Compound 29, 3′,4′-Difluoro-6-(((S)-pyrrolidin-3-yl)oxy)-N-(6-(((R)-pyrrolidin-3-yl)oxy)-3′-(2H-tetrazol-5-yl)-[1,1′-biphenyl]-3-yl)-[1,1′-biphenyl]-3-carboxamide Dihydrochloride] | specific for the Wnt/β-catenin signaling pathway | dose-dependently inhibited | did not inhibit | no effect | inhibit the level of the active form of β-catenin (ABC) | significantly decreased | disruption of full-length β-catenin/full-length BCL9 PPI [1]: dose-dependently disrupt; effect on FOPFlash luciferase reporter activity up to 200 μM ([2]; up to the concentration of 200 μM): no effect; cell-bound concentration at 4 °C (HCT116 cells; 6 h incubation at 4 °C): 5.1 nmol/million HCT116 cells; cell-bound concentration at 37 °C (HCT116 cells; 6 h incubation, input concentration 50 μM): 6.6 nmol/million HCT116 cells; cytotoxicity in LDH release assay (SW480 cells): did not exhibit cytotoxicity; also recorded: did not show cytotoxicity; disruption of β-catenin/BCL9 PPI in cells [5]: inhibited the β-catenin/BCL9 PPI in a dose-dependent manner
2 |  |  |  | β-catenin (from UniProt P35222) |  |  |  |  |  |  | Kd (BCL9 (Homo sapiens)): 0.47 µM
3 |  |  | comparable with that of 1 | Cl.Cl.O=C(Nc1ccc(O[C@H]2CCNC2)c(-c2cccc(-c3nn[nH]n3)c2)c1)c1ccc(O[C@H]2CCNC2)c(-c2ccc(F)c(F)c2)c1 [Compound 27, 3′,4′-Difluoro-6-((S)-pyrrolidin-3-yloxy)-N-(6-((S)-pyrrolidin-3-yloxy)-3′-(2H-tetrazol-5-yl)-[1,1′-biphenyl]-3-yl)-[1,1′-biphenyl]-3-carboxamide Dihydrochloride] |  |  |  |  |  |  | 
4 | > 915 µM | >570 fold | comparable with that of 1 | Cl.Cl.O=C(Nc1ccc(O[C@@H]2CCNC2)c(-c2cccc(-c3nn[nH]n3)c2)c1)c1ccc(O[C@H]2CCNC2)c(-c2ccc3ccsc3c2)c1 [Compound 30, (R)-3-((5-(3-(Benzo[b]thiophen-6-yl)-4-(((S)-pyrrolidin-1-ium-3-yl)oxy)benzamido)-3′-(2H-tetrazol-5-yl)-[1,1′-biphenyl]-2-yl)oxy)-pyrrolidin-1-ium Chloride] | specific for the Wnt/β-catenin signaling pathway |  |  |  |  |  | 
5 |  |  |  | Cl.Cl.O=C(Nc1ccc(O[C@H]2CCNC2)c(-c2ccc(F)cc2)c1)c1ccc(O[C@H]2CCNC2)c(-c2ccc(F)c(F)c2)c1 [Compound 1] |  |  |  |  |  |  | IC50 (SW480): 3.5 ± 0.32 µM; IC50 (MDA-MB-231): 2.3 ± 0.25 µM; binding with β-catenin in ITC (β-catenin): bind with β-catenin; cell-bound concentration at 4 °C (MDA-MB-231 cells; 6 h incubation at 4 °C, 5 mL DMEM with 10% FBS): 1 nmol/million MDA-MB-231 cells; cell-bound concentration at 37 °C (MDA-MB-231 cells; 6 h incubation, 5 mL DMEM with 10% FBS, input concentration 2 μM): 6.7 nmol/million MDA-MB-231 cells; amount bound with the cell membrane by the nonspecific manner (MDA-MB-231 cells; MDA-MB-231 cells): 15%; IC50 (HCT116): 3.1 ± 0.83 µM; IC50 (A549): 8.8 ± 0.62 µM; binding with BCL9 HD2 domain in ITC (BCL9 HD2 domain): not the BCL9 HD2 domain
6 |  |  |  | Cl.Cl.O=C(Nc1ccc(O[C@H]2CCNC2)c(-c2ccc(F)cc2)c1)c1ccc(O[C@H]2CCNC2)c(-c2ccc3ccsc3c2)c1 [Compound 3, 3-(Benzo[b]thiophen-6-yl)-N-(4′-fluoro-6-(((S)-pyrrolidin-3-yl)-oxy)-[1,1′-biphenyl]-3-yl)-4-(((S)-pyrrolidin-3-yl)oxy)benzamide Dihydrochloride] |  | dose-dependently inhibited | did not inhibit | no effect | inhibit the level of the active form of β-catenin (ABC) | significantly decreased | 
